The text below walks through data of article PMC8217219 (Bone, 2021).

Data set [1] has as its system MC3T3 cells. As to the kind of experiment: Live/Dead cytotoxicity assay. In kind it is cell-based. The note with it: subconfluent MC3T3 cells, 100μM, 3 days. Put shortly:
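Viability was scored in subconfluent MC3T3-E1 (sc4) cultures after 3 days with test compound at 1, 10 or 100 μM. Medium was removed and cells were incubated 20 min with calcein-AM and ethidium homodimer-1 in PBS. Live-cell fluorescence was read at 465/540 nm. Values were normalized to DMSO-treated control (1:100 dilution).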

For data set [2], the system named is MC3T3 cells. Kind of data set: Alizarin red staining. Type of data set: cell-based, mouse. The note with it: for osteogenic boosting (calcium deposition, alizarin red) / mineralization (alizarin red staining, percent coverage area): 5μM, day 18; for osteogenic boosting (calcium deposition, alizarin red): Ezh2 overexpressing MC3T3 cells; for mineralization (alizarin red staining, percent coverage area): control MC3T3 cells (empty vector).

Data set [3] concerns MC3T3 cells. Kind of data set: Alkaline phosphatase. Type of data set: cell-based, mouse. The note with it: day six; for alkaline phosphatase (Alpl) enzymatic activity: MC3T3 cells, optimal doses (40μM CPI-169, 5μM all others), vs vehicle.
For data set [4], the system named is MC3T3 cells. As to the kind of experiment: Hoechst staining. In kind it is cell-based. As to conditions: subconfluent MC3T3 cells, 100μM, 3 days. Put shortly:
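Subconfluent, proliferating MC3T3-E1 (sc4) cells were exposed to test compound at 1, 10 or 100 μM for 3 days. Cells were washed with PBS, covered with 0.1X Tris-EDTA, frozen at −80°C for at least 2 h and thawed at room temperature. They were then stained 15 min in the dark with Hoechst 33258 (0.5 μg/ml in 0.3 M NaCl, 5 mM Tris, pH 8.0). Fluorescence was read at 340/460 and fit to a DNA standard curve. Values were normalized to DMSO control (1:100 dilution); n = 3.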

The subject of data set [5] is MC3T3 cells. Kind of data set: RT-qPCR of osteogenic genes. In kind it is cell-based, mouse. The note with it: for osteogenic markers (mRNA) / expression of bone-related genes: 5μM; for expression of bone-related genes: combined with Ezh2 siRNA knockdown, days five and ten. Background: Real-time PCR tracks product formation cycle by cycle.
Data set [6] deals with MC3T3 cells. As to the kind of experiment: MTS metabolic activity assay. Type of data set: cell-based. As to conditions: subconfluent MC3T3 cells, 10μM, 3 days. Put shortly: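 Subconfluent MC3T3-E1 (sc4) cells were given test compound at 1, 10 or 100 μM for 3 days. The MTS reagent was used per kit protocol and absorbance was read at 490 nm. Metabolic activity was expressed relative to DMSO-treated control (1:100 dilution).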
On the technique in general: Tetrazolium dyes change colour on reduction, which living cells bring about.

In data set [7] the test system is H3K27me3. As to the kind of experiment: Western blot of cellular H3K27me3 levels. Type of data set: cell-based, mouse. The note with it: MC3T3 cells, single dose 1μM, 24 hour treatment, relative to Gapdh. For orientation: Immunoblotting shows a protein as a band on a membrane.
The conditions of data set [8]: cited from earlier work.
The mark [9] stands for this setting: 5μM day two to five, combined with Ezh2 siRNA knockdown, day 24.
The mark [10] stands for this setting: MC3T3 cell differentiation, day ten.
[11] abbreviates: MC3T3 cells overexpressing Ezh2, day ten.

Where only a bound is given, the exact number is not on record here.

On to `CCS(=O)(=O)N1CCC([C@@H](C)n2c(C)c(C(=O)NCc3c(OC)cc(C)[nH]c3=O)c3ccccc32)CC1` [CPI-169], for which the “fraction of living cells (live/dead staining)” value (“fraction … (live/dead staining)” below) in data set [1] is on record as “not observed”. Also, the optimal dose in data set [2] (MC3T3 cells, 2X dose, from alizarin red quantitation (Fig. 4, red arrows)) came out at 40 µM. For the same compound, in data set [3], the “alkaline phosphatase (Alpl) enzymatic activity” value is on record as “~three fold stimulation”. The “cell numbers (Hoechst staining)” value in data set [4] is listed as “not observed”.
As to `C[S+](C)[O-]` [DMSO, dimethyl sulfoxide], in data set [3] (low (0.05%) and high (0.4%) doses vs osteogenic medium (OM)), the Alpl enzymatic activity entry is given as “enhance Alpl enzymatic activity”. Moreover, the “mRNA levels of osteoblast differentiation markers (Alpl, Sp7, Ibsp, Phospho1)” value in data set [5] (0.05% DMSO or 0.4% DMSO vs no DMSO, osteogenic medium, six days) is listed as “significantly elevated”. Also, the “expression of late marker Bglap” value in data set [5] (DMSO 0.05% or 0.4% in osteogenic media, day ten) is listed as “did not show compelling changes”.
On to `CCC(CC)n1ccc2c(C(=O)NCc3c(C)cc(C)[nH]c3=O)cc(C#N)cc21` [EI1], for which, in data set [1], the “fraction … (live/dead staining)” value was “not observed”. In addition, the “cell numbers (Hoechst staining)” value in data set [4] is “not observed”. Besides, the “metabolic activity (MTS)” value in data set [6] was “less harmful to metabolic cell activity”. Moreover, the “reduction in H3K27me3” value in data set [7] is given as 2–3 fold.
For `CCN(c1cc(-c2ccc(CN3CCOCC3)cc2)cc(C(=O)NCc2c(C)cc(C)[nH]c2=O)c1C)C1CCOCC1` [EPZ-6438], the “fraction … (live/dead staining)” value in data set [1] is recorded as “significant reductions”. Besides, the “alizarin red staining compared with GSK126 co-treatment” value in data set [2] (5μM combined with Ezh2 siRNA, day 24) is recorded as “more robust staining”. The “ECM mineralization (alizarin red)” value in data set [2] (setting [9]) was “enhances ECM mineralization”. Moreover, in data set [2], the “osteogenic boosting (calcium deposition, alizarin red)” value is reported as “not observed”; the “mineralization (alizarin red staining, percent coverage area)” value is “accelerated mineralization and more intense alizarin red staining”. In addition, the “osteogenic markers (mRNA)” value in data set [5] (setting [10]) is “highly effective at increasing osteogenic markers”. In addition, the “osteogenic markers (mRNA)” value in data set [5] (setting [11]) is recorded as “not when cells overexpress Ezh2”. Moreover, in data set [5], the “expression of bone-related genes” value is recorded as “co-stimulates expression of bone-related genes”. In addition, in data set [4], the “cell numbers (Hoechst staining)” value was “significant reductions”. Further, in data set [6], the “metabolic activity (MTS)” value is “less harmful to metabolic cell activity”. Also, the “reduction in H3K27me3” value in data set [7] is reported as greater than 5 fold.
With `CC[C@H](C)n1cc(C)c2c(C(=O)NCc3c(C)cc(C)[nH]c3=O)cc(-c3ccc(N4CCNCC4)nc3)cc21` [GSK126], the “fraction … (live/dead staining)” value in data set [1] is given as “significant reductions”. Further, the “ECM mineralization (alizarin red)” value in data set [2] (setting [9]) is recorded as “enhances ECM mineralization”. Besides, in data set [2], the “osteogenic boosting (calcium deposition, alizarin red)” value is reported as “not observed”; the “mineralization (alizarin red staining, percent coverage area)” value was “accelerated mineralization and more intense alizarin red staining”. Also, the “osteogenic markers (mRNA)” value in data set [5] (setting [10]) is “highly effective at increasing osteogenic markers”. Further, the “osteogenic markers (mRNA)” value in data set [5] (setting [11]) is reported as “not when cells overexpress Ezh2”. In addition, the “expression of bone-related genes” value in data set [5] was “co-stimulates expression of bone-related genes”. Moreover, in data set [4], the “cell numbers (Hoechst staining)” value is given as “significant reductions”. In data set [8] (adult mice (8–12 weeks) ref 29), the “adverse effects in other tissues and organs (e.g., spleen, liver)” value is “no adverse effects”; the bone anabolic effect entry was “modestly bone anabolic”. Besides, the bone accrual result in data set [8] (normal and ovariectomized mice ref 29) is reported as “effective for stimulation of bone accrual”. Besides, the “reduction in H3K27me3” value in data set [7] is given as 2–3 fold.
As for `Cc1cc(C)c(CNC(=O)c2cc(-c3ccc(N4CCN(C)CC4)nc3)cc3c2c(C)cn3C(C)C)c(=O)[nH]1` [GSK503], the “fraction … (live/dead staining)” value in data set [1] is listed as “significant reductions”. The “cell numbers (Hoechst staining)” value in data set [4] is recorded as “significant reductions”. The “reduction in H3K27me3” value in data set [7] is reported as greater than 5 fold.
Regarding `Cc1cc(C)c(CN2CCc3c(Cl)cc(-c4c(C)noc4C)c(Cl)c3C2=O)c(=O)[nH]1` [PF-06726304], the “fraction … (live/dead staining)” value in data set [1] is “significant reductions”. For the same compound, the “cell numbers (Hoechst staining)” value in data set [4] was “significant reductions”.
For the compound `CCCc1cc(C)[nH]c(=O)c1CNC(=O)c1cc(-c2ccc(N3CCN(C(C)C)CC3)nc2)cc2c1cnn2C(C)C` [UNC1999], the “fraction … (live/dead staining)” value in data set [1] is recorded as “significant reductions”. For the same compound, in data set [2] (MC3T3 cells, optimal doses for first six days, day 24 and day 28), the “ECM mineralization (alizarin red)” value is “except UNC1999”. Also, the “alkaline phosphatase (Alpl) enzymatic activity” value in data set [3] is listed as “except for UNC1999”. For the same compound, the “cell numbers (Hoechst staining)” value in data set [4] was “significant reductions”. In addition, the “reduction in H3K27me3” value in data set [7] is greater than 5 fold.
